Experimental data collected from several papers.
Lines come from different studies, so protocols differ.
Matrix: plasma

Compound	test system	setting	Cmax
CO[C@H]1CC[C@H](N2C(=O)CNc3ncc(-c4ccc(C(C)(C)O)nc4)nc32)CC1	human	oral, 60 mg, multiple doses, patients	480 ng/mL
NS(=O)(=O)NCCNc1nonc1C(=NO)Nc1ccc(F)c(Br)c1	human	oral, 300 mg, multiple doses, twice daily, steady state, patients	2480 nM
COCCOc1cnc2ccn([C@H](C)c3nnc4c(F)cc(-c5cnn(C)c5)cn34)c(=O)c2c1	human	oral, 150 mg, multiple doses, once daily, patients	2910 ng/mL
O=C(NO)c1ccc(CN(c2cnccn2)c2cnccn2)cc1	human	oral, 800 mg, multiple doses, twice daily, patients	1270 ng/mL
COc1cc2c(cc1OC)CN(CCc1ccc(NC(=O)c3cc(OC)c(OC)cc3NC(=O)c3cnc4ccccc4c3)cc1)CC2	human	intravenous, 1 mg/kg, patients	2200 nM
COc1cc(C(=O)NC2CCN(C)CC2)c(F)cc1Nc1ncc(C(F)(F)F)c(Oc2cccc3c2C(=O)N(C)C3)n1	human	oral, 10 mg, single dose, patients	44.8 nM
CC(C)(Sc1ccncc1-c1ccc(C#N)c2ccccc12)C(=O)O	male human	oral, 5 mg, single dose, fasted, healthy volunteers	72.9 ng/mL
C[C@@]1(c2cc(NC(=O)c3ccc(C#N)cn3)ccc2F)C=CSC(N)=N1	human	oral, 30 mg, single dose	148 ng/mL
FC(F)(F)c1ccc(CNc2ccc(Cc3c[nH]c4ncc(Cl)cc34)cn2)cn1	human	oral, 600 mg, multiple doses, patients	3660 ng/mL
C#Cc1cccc(Nc2ncnc3cc(OCCOC)c(OCCOC)cc23)c1	human	oral, 100 mg, patients	1820 nM
CC(C)(C(=O)N1CCOc2c(C#N)cncc2C1)C(F)F	human	oral, 30 mg, single dose, fasted, healthy volunteers	417 ng/mL
COc1ccc([C@@H]2CN(C(=O)[C@@H](O)CO)C[C@@]2(C)[C@@H](C)O)cc1OC1CN(c2ccc(C)cn2)C1	human	oral, 0.1 mg, single dose, healthy volunteers	8.8 ng/mL
CCCCC1=NC2(CCCC2)C(=O)N1Cc1ccc(-c2ccccc2S(=O)(=O)Nc2noc(C)c2C)c(COCC)c1	human	oral, 800 mg, single dose, fasted, healthy volunteers	7650 ng/mL
Oc1cc(O)c2c(c1)O[C@@H](c1ccc(O)c(O)c1)[C@@H](O)C2	human	oral, 100 mg, single dose	3.6 ng/mL
Cc1ccc(C(=O)N(CCCN)[C@@H](c2oc3cc(Cl)ccc3c(=O)c2Cc2ccccc2)C(C)C)cc1	human	intravenous, 4 mg/m², single dose, patients, infusion	489 ng/mL
COc1cc2c(Nc3ccc(Br)cc3F)ncnc2cc1OCC1CCN(C)CC1	human	oral, 85 mg/m², multiple doses, once daily, patients	716 ng/mL

Compound	test system	setting	Cmax
CCn1c(=O)c(-c2cc(NC(=O)Nc3ccccc3)c(F)cc2Br)cc2cnc(NC)cc21	human	oral, 250 mg, single dose, patients	1070 ng/mL
N#CN1C[C@H](n2nc(-c3ccc(Oc4ccc(Cl)cn4)cc3)c(C(N)=O)c2N)CCC12CC2	human	oral, 600 mg, fasted	1060 ng/mL
CCCOc1ccc([C@H]2CNC(=O)N2c2ccc3[nH]cnc3c2)cc1	human	oral, 200 mg, single dose, fed, healthy volunteers	565 ng/mL
CNC(=O)c1ccccc1Sc1ccc2c(/C=C/c3ccccn3)n[nH]c2c1	human	oral, 5 mg, single dose, fasted	51 ng/mL
Cn1cc(-c2ccc(S(=O)(=O)[C@@H]3C[C@@H](C(=O)NC4(C#N)CC4)N(C(=O)C4(C(F)(F)F)CC4)C3)c(C(F)(F)F)c2)cn1	human	oral, 1 mg, single dose, fasted, healthy volunteers	4.51 ng/mL
O=C(O)C[C@H](O)C[C@H](O)/C=C/c1c(C2CC2)nc2ccccc2c1-c1ccc(F)cc1	human	oral, 2 mg, single dose, fasted, healthy volunteers, tablet	36.4 ng/mL
CC(C)(O)c1ccccc1-c1ccc2[nH]c(/C=C/c3ccc(C(F)(F)F)cc3)nc2c1	male human	oral, 5 mg, single dose, fasted, healthy volunteers	29.6 ng/mL
CC(C)n1cc(C#N)c2cc(-n3cc(C(=O)O)cn3)ccc21	human	oral, 400 mg, single dose, fasted, healthy volunteers	14700 ng/mL
CCc1nc2c(C)cc(N3CCN(CC(=O)N4CC(O)C4)CC3)cn2c1N(C)c1nc(-c2ccc(F)cc2)c(C#N)s1	human	oral, 1000 mg, fed, healthy volunteers	13200 ng/mL
O=C(Nc1c(Cl)cncc1Cl)c1ccc(OC(F)F)c(OCC2CC2)c1	human	oral, 0.5 mg, single dose, fasted	12.5 ng/mL
Cn1c(=O)oc2ccc(-c3ccc(C[C@@H](C#N)NC(=O)[C@@H]4CNCCCO4)cc3)cc21	male human	oral, 35 mg, single dose, healthy volunteers	668 nM
O=C(/C=C/c1cccc(S(=O)(=O)Nc2ccccc2)c1)NO	human	intravenous, 1800 mg/m², patients	76800 ng/mL
CCCCC[C@H](O)CC[C@@H]1[C@H]2Cc3cccc(OCC(=O)O)c3C[C@H]2C[C@H]1O	human	inhaled, 36 µg, single dose, healthy volunteers	0.87 ng/mL
CNCc1ccc(-c2[nH]c3cc(F)cc4c3c2CCNC4=O)cc1	human	oral, 600 mg, multiple doses, twice daily, steady state	2650 ng/mL
CS(=O)(=O)CCNCc1ccc(-c2ccc3ncnc(Nc4ccc(OCc5cccc(F)c5)c(Cl)c4)c3c2)o1	human	oral, 900 mg, multiple doses, twice daily, steady state, patients	3570 ng/mL
CO[C@@H]1[C@H](OC(=O)N2CC(CCN3CCOCC3)C2)CC[C@]2(CO2)[C@H]1[C@@]1(C)O[C@@H]1CC=C(C)C	human	subcutaneous, 0.6 mg, single dose, healthy volunteers	2.28 ng/mL
